Experimental data: ChEMBL document CHEMBL1129498, “Azole endothelin antagonists. 2. Structure-activity studies” (J Med Chem, 1996)

Assays:
[1] = target: T1, Endothelin receptor type B (Sus scrofa, UniProt P35463); experiment: Inhibitory activity was evaluated against ET- B Binding to Endothelin B receptor from porcine cerebellar membranes
T1 sequence (P35463 whole entry): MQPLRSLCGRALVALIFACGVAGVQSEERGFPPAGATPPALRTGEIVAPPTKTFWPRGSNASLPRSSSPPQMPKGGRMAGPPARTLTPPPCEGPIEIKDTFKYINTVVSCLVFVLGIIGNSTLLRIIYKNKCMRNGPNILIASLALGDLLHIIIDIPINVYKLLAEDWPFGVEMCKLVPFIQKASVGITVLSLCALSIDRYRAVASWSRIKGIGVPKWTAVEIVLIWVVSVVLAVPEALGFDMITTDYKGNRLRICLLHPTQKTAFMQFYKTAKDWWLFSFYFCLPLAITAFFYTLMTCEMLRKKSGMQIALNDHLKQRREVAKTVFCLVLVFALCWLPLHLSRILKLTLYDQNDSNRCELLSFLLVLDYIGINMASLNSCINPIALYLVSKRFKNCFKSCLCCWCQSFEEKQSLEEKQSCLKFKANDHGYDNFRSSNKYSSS

Endothelin-1 receptor = target: T2, Endothelin-1 receptor (Rattus norvegicus, UniProt P26684); experiment: Inhibitory activity was evaluated against ET- A Binding to Endothelin A receptor in MMQ cell homogenates; type: cell-free
T2 sequence (P26684 whole entry): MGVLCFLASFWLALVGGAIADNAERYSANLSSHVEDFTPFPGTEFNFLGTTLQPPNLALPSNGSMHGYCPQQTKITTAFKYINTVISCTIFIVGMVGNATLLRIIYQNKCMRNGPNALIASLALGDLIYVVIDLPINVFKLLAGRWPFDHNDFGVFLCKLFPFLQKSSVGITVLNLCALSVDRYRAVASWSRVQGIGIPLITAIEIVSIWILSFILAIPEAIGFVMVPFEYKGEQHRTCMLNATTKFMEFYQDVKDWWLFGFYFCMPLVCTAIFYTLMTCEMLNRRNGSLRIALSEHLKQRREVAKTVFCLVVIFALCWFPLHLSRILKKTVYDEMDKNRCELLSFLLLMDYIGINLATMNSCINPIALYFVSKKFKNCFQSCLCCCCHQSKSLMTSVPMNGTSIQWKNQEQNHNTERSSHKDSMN

MMQ = experiment: Inhibitory activity was evaluated by measuring the PI hydrolysis in MMQ cell line; type: functional, cell-based, Rattus norvegicus
How it was run: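 MMQ cells (0.4 × 10⁶ cells/mL) labeled 16 h with 10 µCi/mL [³H]myoinositol in RPMI, PBS-washed, then held 60 min in buffer A with protease inhibitors and 10 mM LiCl. Compound pre-incubated 5 min, then 1 nM ET-1 challenge for 30 min at 37 °C, stopped with chloroform-methanol. Total inositol phosphates extracted and taken from the aqueous phase by AG1-X8 anion-exchange batch chromatography.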

SMILES	IC50 [1]	IC50 (Endothelin-1 receptor)	IC50 (MMQ; Rattus norvegicus, MMQ)	IC50 (MMQ; mmq)
Cc1[nH]c([C@@H](Cc2cn(C)c3ccccc23)NC(=O)[C@H](CC(C)C)NC(=O)NC2CCCCC2)nc1C(=O)O	34000 nM	11 nM	4.1 nM	
Cc1[nH]c([C@@H](Cc2cn(C)c3ccccc23)NC(=O)[C@H](CC(C)C)NC(=O)Nc2ccccc2)nc1C(=O)O	37000 nM	7.6 nM	1.3 nM	
Cc1oc([C@@H](Cc2cn(C)c3ccccc23)NC(=O)[C@H](CC(C)C)NC(=O)Nc2ccccc2)nc1C(=O)O	30000 nM	16 nM	53 nM	
Cc1oc([C@@H](Cc2cn(C)c3ccccc23)NC(=O)[C@H](CC(C)C)NC(=O)N2CCOC23CCCCC3)nc1C(=O)O	35000 nM	5.7 nM	6.1 nM	
Cc1oc([C@@H](Cc2cn(C)c3ccccc23)NC(=O)[C@H](CC(C)C)NC(=O)N2CCCc3ccccc32)nc1C(=O)O	66000 nM	33 nM	0.9 nM	
Cc1[nH]c([C@@H](Cc2cn(C)c3ccccc23)NC(=O)[C@H](CC(C)C)NC(=O)NC2CCCC2)nc1C(=O)O	67000 nM	37 nM	43 nM	
Cc1oc([C@@H](Cc2cn(C)c3ccccc23)NC(=O)[C@H](CC(C)C)NC(=O)N2CCc3ccccc32)nc1C(=O)O	34000 nM	5.9 nM	3.6 nM	

These reach a lower IC50 [1]. Values come first.

IC50 [1]	IC50 (Endothelin-1 receptor)	IC50 (MMQ; Rattus norvegicus, MMQ)	IC50 (MMQ; mmq)	SMILES
22000 nM	26 nM	8.6 nM		Cc1[nH]c([C@@H](Cc2cn(C)c3ccccc23)NC(=O)[C@H](CC(C)C)NC(=O)NC2CCCC(C)C2)nc1C(=O)O (stereo partly drawn)
9500 nM	19 nM		36 nM	Cc1[nH]c([C@@H](Cc2cn(C)c3ccccc23)NC(=O)[C@H](CC(C)C)NC(=O)NC2CC3CCC2C3)nc1C(=O)O (stereo in doubt; 14p)
8300 nM	29 nM		16 nM	Cc1[nH]c([C@@H](Cc2cn(C)c3ccccc23)NC(=O)[C@H](CC(C)C)NC(=O)NC2CC3CCC2C3)nc1C(=O)O (stereo in doubt; 14o)
2400 nM	17 nM	26 nM		Cc1oc([C@@H](Cc2cn(C)c3ccccc23)NC(=O)[C@H](CC(C)C)NC(=O)Nc2ccccc2F)nc1C(=O)O
